Source: PubChem BioAssay
Shown are actives, neighbours in structure and some others; about 3.6% of the full set was active somewhere.
SENP1 FRET inh = SENP1 (human) catalytic domain inhibition; Q9P0U3; recombinant SENP1 catalytic domain, CyPet-SUMO1-YPet FRET cleavage; inhibition, % at 10 µM; actives 0.21% (n = 360,000);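 active = inhibition at least 30% at 10 µM, raw YFP signal under a set limit, fluorescence ratio 0.5 to 1.5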;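 note: 0% = enzyme with DMSO and 100% = no enzyme wells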
Target sequence (Q9P0U3 419-644 limits assumed): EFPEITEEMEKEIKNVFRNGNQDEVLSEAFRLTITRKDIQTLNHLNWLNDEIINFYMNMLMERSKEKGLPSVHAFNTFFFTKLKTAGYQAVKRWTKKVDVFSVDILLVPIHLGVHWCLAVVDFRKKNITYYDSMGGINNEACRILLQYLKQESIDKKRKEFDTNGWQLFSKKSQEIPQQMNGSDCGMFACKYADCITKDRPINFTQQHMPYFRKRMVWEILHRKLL
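material = recombinant human SENP1 catalytic domain, His6-tagged | quantity = 20 pM enzyme | reagent = 25 nM SUMO1 FRET substrate | compound dosing = 10 µM single point, 0.5% DMSO | timing = 50 min enzyme reaction, room temperature, light-protected | detection = FRET, CFP and YFP emission | control set = no-enzyme low, enzyme-DMSO high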
NR3A LBD binder = NR3A (human) ligand-binding domain modulation | Tm shift relative to glycine control, % at 25 µM | actives 2.5% (n = 340,000) | NR3A LBD differential scanning fluorimetry, Tm shift; 0% = protein alone, 100% = glycine-bound protein | AID 1259313;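 active = melting temperature shift of at least 10% of the positive control shift, at one fixed dose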
ATG4B inhibitor = blocks human ATG4B protease cleavage of LC3 substrate | ATG4B cleavage of LC3-PLA2, NBD-HPC fluorescence, 1 h | AID 504462 | Q9Y4P1 | inhibition, % at 8.33 µM | actives 0.51% (n = 340,000); in the data active = inhibition above about 40%
Target sequence (Q9Y4P1 whole entry, looked up): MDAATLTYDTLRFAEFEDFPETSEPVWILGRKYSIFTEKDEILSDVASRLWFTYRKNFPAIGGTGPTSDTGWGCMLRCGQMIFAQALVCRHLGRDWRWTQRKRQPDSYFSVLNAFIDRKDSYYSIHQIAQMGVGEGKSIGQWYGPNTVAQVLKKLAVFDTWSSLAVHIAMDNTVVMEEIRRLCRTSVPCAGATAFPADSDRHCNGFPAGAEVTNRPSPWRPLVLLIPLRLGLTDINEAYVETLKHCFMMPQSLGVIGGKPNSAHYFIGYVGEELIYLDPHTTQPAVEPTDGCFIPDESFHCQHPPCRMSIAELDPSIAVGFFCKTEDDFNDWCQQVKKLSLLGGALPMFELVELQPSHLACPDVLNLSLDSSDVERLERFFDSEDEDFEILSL
UCH37 inh = inhibitors of human deubiquitinating enzyme UCH37; Q9Y5K5; purified proteasome/UCH37, Ub-AMC cleavage fluorescence; inhibition, % (test concentration not listed); actives 0.33% (n = 330,000); AID 588478;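 active = mean inhibition over replicate wells above about 20%, limit read from the data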;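 note: 0% = compound-free wells with enzyme and 100% = wells lacking proteasome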
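Material: human UCH37 enzyme supplied as purified proteasome complex / Amount: 0.15 nM proteasome as dispensed / Buffer or medium: pH 7.4 Tris-HCl (50 mM) with ovalbumin, ATP-MgCl2, DTT / Times: preincubation 30 min, reaction 25 min, room temperature / Technique: AMC fluorescence from Ub-AMC cleavage, excitation 355 nm, emission 460 nm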
NadD block = blocks S. aureus nicotinate mononucleotide adenylyltransferase. purified NadD enzyme, colorimetric absorbance read-out. inhibition, % at 20 µM. actives 0.78% (n = 360,000); in the data active = inhibition above about 26%
* marks the source's active call; other numbers are inactive results; / = not tested or not shown; ! = a repeat was not active.

SMILES	SENP1 FRET inh	NR3A LBD binder	ATG4B inhibitor	UCH37 inh	NadD block
COc1cccc(S(=O)(=O)NCc2ccc(C(=O)Nc3ccc(Cl)c(Cl)c3)cc2)c1	0.3	25.4*	-8.9	3.4	-1.8
Cc1cc(C(=O)NN=Cc2ccccc2Br)no1	/	/	/	3.1	/
Cc1cc(/C=C2/SC(=S)N(c3ccc([N+](=O)[O-])cc3)C2=O)c(C)n1-c1cccnc1	-32.1	0.5	2.2	13.4	17.1
Cc1ccc(C=NNc2cc(C)nc(N3CCOCC3)n2)cc1	/	/	/	5.4	/
O=C(N/N=C/c1ccc(O)cc1)c1cc(-c2ccc3c(c2)OCO3)n[nH]1	0.7	27.7*	-8.1	/	-2.8
Oc1c(Cl)cc(Cl)cc1CNc1nc2ccccc2[nH]1	1.0	10.3*	4.5	3.2	-6.3
COc1ccc(/C=C2\SC(=Nc3ccccc3OC)NC2=O)cc1	-3.6	-1.4	5.8	8.6	8.6
CCCCP(=O)(CCCC)c1ccccc1C(=O)O	/	12.2*	-12.9	-0.9	/
CCCCCOc1ccc(C=c2sc3nc(=O)c(-c4ccccc4)nn3c2=O)cc1OC	/	/	/	4.4	/
Cn1nnc2cc(NC(=O)Nc3ccccc3F)ccc21	2.0	/	/	/	-4.7
Cc1cc(C)c(O)c(-c2cc(C(=O)Nc3ccc(S(=O)(=O)N4CCOCC4)cc3)[nH]n2)c1	1.0	22.8*	-10.4	2.7	5.5
NNC(=O)Nc1cccc(C(F)(F)F)c1	2.1	0.1	-22.9	1.4	0.3
CN(C)c1cccc(F)c1C(=O)NC(=O)Nc1ccc(Cl)cc1	1.0	11.2*	37.1	/	0.1
CCOc1ccc(Oc2c(C=NNC(C)=O)c(C)nn2-c2ccccc2)cc1	/	/	/	5.4	/
CC(=O)Nc1ccc(Nc2ncnc3c2cnn3-c2cccc(C)c2)cc1	2.3	22.1*	-19.4	-25.0	-0.8
NS(=O)(=O)c1ccc(Nc2nc(-c3ccc(F)cc3)cs2)cc1	3.7	25.4*	-13.3	4.4	-5.4
Cc1ccc(NC(=O)c2cc(-c3ccc(C)c(C)c3O)n[nH]2)cc1C	2.5	34.9*	3.2	-3.9	-0.9
O=C(Nc1ccccc1C(=O)NCCc1ccccc1)c1ccco1	-0.3	15.6*	4.5	0.5	-8.6
COC(=O)NN=C(CCC(=O)O)c1cccs1	/	/	/	0.6	/
CC(=NNS(=O)(=O)c1ccccc1)c1c[nH]c2ccccc12	/	/	/	2.6	/
O=C(Nc1ccc2c(c1)C(=O)c1ccccc1-2)c1ccccc1	4.1	17.7*	8.1	6.7	2.3
O=C(N/N=C/c1cccc([N+](=O)[O-])c1)c1cc2ccccc2o1	0.2	13.2*	-8.8	/	5.9
COc1cc(/C=C(\C#N)c2nc3ccccc3o2)ccc1O	-46.0	15.5*	-19.1	8.3	-0.3
CCN1/C(=C/C=C/c2sc3ccccc3[n+]2CC)Sc2ccccc21	-15.4	-2.5	23.7	2.7	5.9
Cc1ccc(-n2[nH]c(C)c(/C=N/NC(=O)c3ccc(O)cc3O)c2=O)cc1	-82.2	13.3*	-0.8	/	5.7
SMILES	SENP1 FRET inh	NR3A LBD binder	ATG4B inhibitor	UCH37 inh	NadD block
COc1ccc(-c2c(C#N)c(SCC(=O)c3cc4ccccc4oc3=O)nc(C)c2C(=O)Nc2ccccc2)cc1	-9.7	7.5	4.3	-29.2	29.8
CCCn1c(O)c(/C=C2\C=NN=C2c2ccccc2)sc1=S	-5.5	15.8*	1.4	7.5	-1.5
CC(=O)Nc1ccc(-c2csc(Nc3ncccn3)n2)cc1	0.1	4.4	-6.4	/	-0.7
Cc1cc(NC(=O)CSc2sc3c(O)cc(=O)[nH]c3c2C#N)ccc1Br	-14.1	2.4	8.3	1.6	22.9
Clc1cccc(-c2csc(Nc3cccnc3)n2)c1	2.2	28.8*	-13.8	2.0	-1.9
CCOC(=O)C1CCCN(C(=O)c2cc(S(=O)(=O)N(C)C)ccc2N2CCCC2)C1 (stereo not drawn)	0.8	11.5*	-6.3	1.2	-1.9
O=C(CSc1n[nH]c(-c2ccncc2)n1)Nc1ccc(F)cc1	0.7	-2.3	1.5	1.4	-4.4
Cc1cc(C)n2nc(-c3sccc3-n3c(C)ccc3C)cc2n1	-38.9	-8.1	-8.8	-10.6	14.2
CC1CCCC=CC(=O)c2c(O)cc(O)cc2CC(=O)O1 (stereo not drawn)	/	/	/	2.5	/
C=CCn1c(=NC(=O)C2COc3ccccc3O2)sc2cc(S(N)(=O)=O)ccc21 (stereo not drawn)	-3.1	-3.9	-19.6	/	3.6
O=C(Nc1ccccc1)Nc1ccc(NC(=O)c2ccccc2O)cc1	0.1	42.0*	1.4	-2.2	-3.6
O=C1NC(=Nc2cccc(O)c2)S/C1=C\c1cccc([N+](=O)[O-])c1	2.4	13.4*	8.8	3.3	7.6
O=[N+]([O-])c1ccc2nc(NS(=O)(=O)c3ccccc3[N+](=O)[O-])sc2c1	-1.0	14.4*	1.7	12.8	-1.2
CN1CCc2cccc3c2[C@H]1Cc1ccc(O)c(O)c1-3	-10.0	11.5*!	-1.2	-4.3	-2.9
Cc1cccc2cc(/C=N/NC(=O)c3ccccc3O)c(Cl)nc12	1.1	29.2*	6.0	/	27.2
CN1C[C@@H]2[C@@H]3C(=O)N(Cc4ccccc4)C(=O)[C@@H]3[C@](Cc3ccccc3)(C1=O)N2C(=O)c1ccc(Cl)cc1	0.6	-3.9	-3.3	3.0	0.0
CCSc1nnc(NC(=O)c2cc(-c3ccc(C)c(C)c3O)n[nH]2)s1	0.6	0.3	-15.6	0.0	28.8
Oc1ccc(Br)cc1/C=N/n1c(COc2ccccc2)n[nH]c1=S	-25.0	10.3*	23.2	/	15.1
COc1cccc(C(=O)/C=C/Nc2ccc(S(=O)(=O)Nc3cccc(C(C)=O)c3)cc2)c1	-133.1	12.6*	-16.8	-8.0	7.5
COc1ccc(N/C=C/C(=O)c2cc(OC)c(OC)c(OC)c2)cc1	-25.6	30.2*	-3.8	3.9	-3.6
OCCOCCN1CCN(C2=Nc3ccccc3Sc3ccccc32)CC1	-0.6	2.5	6.0	2.4	0.3
O=C(O)C1Nc2c(O)cc(Cl)c([N+](=O)[O-])c2C2C=CCC12 (stereo not drawn)	14.7	4.6	15.7	11.6	63.3*
COc1ccc(S(=O)(=O)N(C)C[C@H]2OCCCC[C@@H](C)Oc3ccc(NC(=O)CCC(F)(F)F)cc3C(=O)N([C@H](C)CO)C[C@@H]2C)cc1	-1.4	/	/	/	5.9
CC(=NNC(=O)CN1CCN(S(=O)(=O)c2ccc(Br)cc2)CC1)c1cccnc1	/	/	/	1.9	/
Cc1cc(/C=C2\C(=N)N3C(SCc4ccccc4)=NSC3=NC2=O)c(C)n1Cc1ccccc1	-22.5	14.0*	6.0	-383.3	30.8*
SMILES	SENP1 FRET inh	NR3A LBD binder	ATG4B inhibitor	UCH37 inh	NadD block
Cc1ncc(CO)c(C=NNC(=S)Nc2ccc(F)cc2)c1O	/	/	/	-73.5	/
Cc1c(-c2cccc(Cl)c2)nc2ccccc2c1C(=O)OCC(=O)Nc1ccc2c(c1)OCO2	-4.2	21.3*	9.9	1.4	21.7
O=C(CON=Cc1cccc([N+](=O)[O-])c1)NC1CCCCCC1	/	/	/	-1.0	/
Cc1ccc(NC(=O)C(=O)NCc2ccc(C=NNC(=O)c3c(C)nc4ccccn34)o2)cc1	/	/	/	9.7	/
CC(=O)Nc1ccccc1C(=O)C(=O)Nc1ccc(F)c(Cl)c1	2.3	1.9	-0.1	5.0	-2.9
C(=NNc1nc2ccccc2[nH]1)c1cccc2nccnc12	/	/	/	3.1	/
O=C(/C=C/c1cccc(Cl)c1)Nc1ccncc1	2.1	3.8	-14.5	7.5	-5.4
